# The source made the active and inactive calls. The rule behind the calls is not given here.
# Assays:
# [1] = target: 5-hydroxytryptamine receptor 2A (Homo sapiens) (UniProt P28223); test: Displacement of [3H]-Ketanserine from recombinant human 5-HT2A receptor expressed in CHOK1 cell membranes after 60 mins by microbeta scintillation counting analysis
# [2] = target: T1, 5-hydroxytryptamine receptor 1A (Homo sapiens) (UniProt P08908); test: Displacement of [3H]-8-OH-DPAT from recombinant human 5-HT1A receptor expressed in HEK293 EBNA cell membranes after 120 mins by microbeta scintillation counting analysis
# T1 sequence (whole entry): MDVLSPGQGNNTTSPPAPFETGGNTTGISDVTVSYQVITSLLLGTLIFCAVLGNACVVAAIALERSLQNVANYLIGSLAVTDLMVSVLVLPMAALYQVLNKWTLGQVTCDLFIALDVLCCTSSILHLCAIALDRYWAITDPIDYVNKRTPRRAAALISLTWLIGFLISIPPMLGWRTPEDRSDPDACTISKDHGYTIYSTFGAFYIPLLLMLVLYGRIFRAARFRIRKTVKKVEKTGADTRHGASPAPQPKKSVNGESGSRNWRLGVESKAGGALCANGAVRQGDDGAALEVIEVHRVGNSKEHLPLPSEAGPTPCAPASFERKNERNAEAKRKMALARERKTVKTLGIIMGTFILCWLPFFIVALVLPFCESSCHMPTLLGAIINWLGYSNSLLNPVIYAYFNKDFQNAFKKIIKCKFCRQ
# [3] = target: T2, 5-hydroxytryptamine receptor 2C (Homo sapiens) (UniProt P28335); test: Displacement of [3H]-Mesulergine from recombinant human 5-HT2C receptor expressed in HEK293 cell membranes after 180 mins by microbeta scintillation counting analysis
# T2 sequence (whole entry): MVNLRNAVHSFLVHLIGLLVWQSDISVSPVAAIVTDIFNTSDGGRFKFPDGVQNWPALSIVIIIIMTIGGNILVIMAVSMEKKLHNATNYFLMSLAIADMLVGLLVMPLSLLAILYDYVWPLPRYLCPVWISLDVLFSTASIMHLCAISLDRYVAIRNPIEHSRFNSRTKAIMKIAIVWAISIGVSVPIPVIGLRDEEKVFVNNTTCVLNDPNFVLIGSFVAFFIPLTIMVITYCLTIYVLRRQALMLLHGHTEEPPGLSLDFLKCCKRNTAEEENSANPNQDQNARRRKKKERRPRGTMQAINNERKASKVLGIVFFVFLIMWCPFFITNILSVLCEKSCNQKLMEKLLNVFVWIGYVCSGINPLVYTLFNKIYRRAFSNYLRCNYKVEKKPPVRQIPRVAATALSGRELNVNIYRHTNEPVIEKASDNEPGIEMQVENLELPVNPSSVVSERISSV
# [4] = target: 5-hydroxytryptamine receptor 4 (Homo sapiens) (UniProt Q13639); test: Displacement of [3H]-GR113808 from recombinant human 5-HT4B receptor expressed in Chem1 cell membranes after 120 mins by microbeta scintillation counting analysis
# [5] = target: 5-hydroxytryptamine receptor 7 (Rattus norvegicus) (UniProt P32305); test: Binding affinity to recombinant rat 5-HT7 receptor expressed in CHOK1 cells assessed as inhibition of 5-HT stimulated cAMP accumulation after 4 hrs by luciferase reporter gene assay; assay type: cell-based
# Cytochrome P450 2D6 = Cytochrome P450 2D6 (Homo sapiens, UniProt P10635); test: Inhibition of CYP2D6 in human liver microsomes in presence of NADPH by LC-MS/MS analysis
# [6] = Cmax in Wistar rat at 10 mg/kg, po by LC-MS/MS analysis; assay type: ADME, organism-based; design: dose 10 mg/kg, route oral; settings: in vivo
# Rattus norvegicus [7] = test: (§1) AUC (0 to t) in Wistar rat at 10 mg/kg, po by LC-MS/MS analysis; assay type: ADME, organism-based; settings: in vivo
# Rattus norvegicus [8] = test: (§2) Oral bioavailability in Wistar rat at 10 mg/kg by LC-MS/MS analysis; assay type: ADME, organism-based; settings: in vivo
# [9] = Half life in Wistar rat at 10 mg/kg, iv by LC-MS/MS analysis; assay type: ADME, organism-based; settings: in vivo
# [10] = Apparent volume of distribution in Wistar rat at 10 mg/kg, iv by LC-MS/MS analysis; assay type: ADME, organism-based; settings: in vivo, read-out: Vz
# Cytochrome P450 3A4 = Cytochrome P450 3A4 (Homo sapiens, UniProt P08684)
# Rattus norvegicus [11] = test: Reversal of time-induced amnesia in Wistar rat at 1 to 3 mg/kg, sc administered 60 mins prior to testing measured for 3 mins by object recognition test; assay type: functional, organism-based
# [12] = as §1; assay type: ADME, organism-based; settings: Wistar, in vivo
# [13] = as §2; assay type: ADME, organism-based; settings: Wistar, in vivo
# [14] = Clearance in Wistar rat at 10 mg/kg, iv by LC-MS/MS analysis; assay type: ADME, organism-based; settings: in vivo
# [15] = Ratio of drug uptake in Wistar rat brain to plasma at 10 mg/kg, po by LC-MS/MS analysis; assay type: ADME, organism-based; settings: read-out: BPR
# Rattus norvegicus [16] = test: Reversal of time-induced amnesia in Wistar rat at 10 mg/kg, po administered 60 mins prior to testing measured for 3 mins by object recognition test; assay type: functional, organism-based
# Summary of the method: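 Time-induced object recognition task in rats. Oral dosing at 1, 3 and 10 mg/kg given 60 min before the test; vehicle water for injection 1 mL/kg p.o.; n = 7−12/group. Exploration of novel versus familiar object compared by paired t-test.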
# Rattus norvegicus [17] = test: Increase in acetylcholine level in Wistar rat ventral hippocampus at 1 mg/kg, sc after 4 hrs in presence of 1 mg/kg of donepezil administered sc by LC-MS/MS based microdialysis method relative to control; assay type: functional
# [18] = target: T3, 5-hydroxytryptamine receptor 6 (Homo sapiens, UniProt P50406); test: Displacement of [3H]-LSD from recombinant human 5-HT6 receptor expressed in HEK293 cells after 60 mins; assay type: cell-based
# [19] = target: T3, 5-hydroxytryptamine receptor 6; test: Antagonist activity at recombinant human 5-HT6 receptor expressed in CHO cells assessed as inhibition of 5-HT stimulated cAMP accumulation after 4 hrs by luciferase reporter gene assay; assay type: functional, cell-based
# Summary of the method: (§3)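 Stable CHO line expressing recombinant human 5-HT6 receptor with a pCRE-luciferase reporter, a nonradioactive cell-based format. Output is Kb (nM), the mean of duplicate experiments, with Imax (%) also reported.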
# [20] = target: T3, 5-hydroxytryptamine receptor 6; test: Antagonist activity at recombinant human 5-HT6 receptor expressed in CHO cells assessed as inhibition of 5-HT stimulated cAMP accumulation after 4 hrs by luciferase reporter gene assay relative to control; assay type: functional, cell-based; summary of the method: as §3
# 5-hydroxytryptamine receptor 4 (Homo sapiens), sequence (Q13639 whole entry): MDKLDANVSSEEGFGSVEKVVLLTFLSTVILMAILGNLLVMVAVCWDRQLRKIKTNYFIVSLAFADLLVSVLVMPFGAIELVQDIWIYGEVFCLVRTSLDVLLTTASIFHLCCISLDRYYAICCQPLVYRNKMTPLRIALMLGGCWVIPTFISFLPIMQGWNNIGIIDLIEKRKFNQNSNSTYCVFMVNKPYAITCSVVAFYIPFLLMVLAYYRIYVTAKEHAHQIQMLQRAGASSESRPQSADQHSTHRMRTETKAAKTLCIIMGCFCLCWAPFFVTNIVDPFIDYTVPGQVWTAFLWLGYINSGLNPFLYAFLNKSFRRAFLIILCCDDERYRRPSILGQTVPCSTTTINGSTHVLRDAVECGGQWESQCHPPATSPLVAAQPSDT
# T3 sequence (P50406 whole entry): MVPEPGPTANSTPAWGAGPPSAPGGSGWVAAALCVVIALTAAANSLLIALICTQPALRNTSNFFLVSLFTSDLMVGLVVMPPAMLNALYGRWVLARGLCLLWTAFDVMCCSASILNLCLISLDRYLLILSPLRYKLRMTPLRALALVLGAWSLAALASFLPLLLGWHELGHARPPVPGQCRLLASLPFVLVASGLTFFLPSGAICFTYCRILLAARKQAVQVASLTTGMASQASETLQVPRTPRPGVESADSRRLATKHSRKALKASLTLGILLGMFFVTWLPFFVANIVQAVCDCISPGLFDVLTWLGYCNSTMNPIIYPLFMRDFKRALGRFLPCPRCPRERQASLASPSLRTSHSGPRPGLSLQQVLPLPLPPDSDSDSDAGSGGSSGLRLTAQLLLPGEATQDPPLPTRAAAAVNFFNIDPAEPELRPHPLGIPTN
# 5-hydroxytryptamine receptor 7 (Rattus norvegicus), sequence (P32305 whole entry): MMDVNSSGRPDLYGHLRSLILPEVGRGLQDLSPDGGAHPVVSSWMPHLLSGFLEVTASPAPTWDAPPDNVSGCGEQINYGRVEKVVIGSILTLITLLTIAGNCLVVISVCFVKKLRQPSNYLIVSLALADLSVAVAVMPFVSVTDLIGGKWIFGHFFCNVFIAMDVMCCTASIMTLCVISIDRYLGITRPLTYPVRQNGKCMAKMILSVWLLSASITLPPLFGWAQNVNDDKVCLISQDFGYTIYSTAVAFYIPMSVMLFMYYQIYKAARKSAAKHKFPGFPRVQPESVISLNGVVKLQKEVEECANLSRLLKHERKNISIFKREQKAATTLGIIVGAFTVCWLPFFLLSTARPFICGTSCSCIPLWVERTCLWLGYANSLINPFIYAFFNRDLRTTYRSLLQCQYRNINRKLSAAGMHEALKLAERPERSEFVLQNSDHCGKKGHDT
# Cytochrome P450 3A4, sequence (P08684 whole entry): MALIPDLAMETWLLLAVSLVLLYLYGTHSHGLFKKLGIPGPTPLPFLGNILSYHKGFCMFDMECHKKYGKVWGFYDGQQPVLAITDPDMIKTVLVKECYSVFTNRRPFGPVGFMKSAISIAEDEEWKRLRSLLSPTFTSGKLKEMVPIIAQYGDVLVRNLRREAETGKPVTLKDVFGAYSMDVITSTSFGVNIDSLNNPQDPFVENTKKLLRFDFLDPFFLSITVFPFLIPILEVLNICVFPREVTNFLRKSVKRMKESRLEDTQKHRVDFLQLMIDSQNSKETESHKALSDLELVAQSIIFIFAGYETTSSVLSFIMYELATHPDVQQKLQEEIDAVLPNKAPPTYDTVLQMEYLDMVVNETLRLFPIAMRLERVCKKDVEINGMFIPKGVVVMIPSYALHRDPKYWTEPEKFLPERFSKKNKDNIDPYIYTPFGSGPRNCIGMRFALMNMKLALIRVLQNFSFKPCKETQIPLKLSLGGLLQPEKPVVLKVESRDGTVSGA
# Cytochrome P450 2D6, sequence (P10635 whole entry): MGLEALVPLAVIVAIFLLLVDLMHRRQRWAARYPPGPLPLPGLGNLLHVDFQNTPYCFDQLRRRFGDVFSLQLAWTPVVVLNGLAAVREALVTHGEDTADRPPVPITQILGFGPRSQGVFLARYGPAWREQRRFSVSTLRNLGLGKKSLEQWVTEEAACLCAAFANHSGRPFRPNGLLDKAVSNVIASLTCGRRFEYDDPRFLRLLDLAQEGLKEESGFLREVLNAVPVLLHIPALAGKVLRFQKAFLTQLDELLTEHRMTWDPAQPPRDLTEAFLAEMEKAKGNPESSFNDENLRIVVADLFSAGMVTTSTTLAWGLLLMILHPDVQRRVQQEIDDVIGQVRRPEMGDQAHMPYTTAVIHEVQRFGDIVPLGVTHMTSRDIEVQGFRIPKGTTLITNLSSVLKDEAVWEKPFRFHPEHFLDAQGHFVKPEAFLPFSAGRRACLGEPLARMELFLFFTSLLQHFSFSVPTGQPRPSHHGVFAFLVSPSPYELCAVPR
# 5-hydroxytryptamine receptor 2A (Homo sapiens), sequence (P28223 whole entry): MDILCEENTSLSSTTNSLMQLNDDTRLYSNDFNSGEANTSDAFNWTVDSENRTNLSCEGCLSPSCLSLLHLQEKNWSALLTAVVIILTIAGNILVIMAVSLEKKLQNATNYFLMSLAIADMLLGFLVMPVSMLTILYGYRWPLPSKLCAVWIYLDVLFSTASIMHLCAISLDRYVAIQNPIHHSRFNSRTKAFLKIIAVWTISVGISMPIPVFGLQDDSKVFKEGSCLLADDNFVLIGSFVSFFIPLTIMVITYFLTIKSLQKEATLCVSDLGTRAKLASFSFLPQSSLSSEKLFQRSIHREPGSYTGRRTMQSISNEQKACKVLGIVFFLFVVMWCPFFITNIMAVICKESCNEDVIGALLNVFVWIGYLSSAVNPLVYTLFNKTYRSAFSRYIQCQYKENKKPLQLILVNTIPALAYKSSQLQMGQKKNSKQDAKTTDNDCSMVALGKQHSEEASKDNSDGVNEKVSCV
Compound,Activity [1],Activity [2],Activity [3],Activity [4],Activity [5],IC50 (Cytochrome P450 2D6),Cmax [6],half-life [9],Vd [10],IC50 (Cytochrome P450 3A4),AUC(0-t) [12],bioavailability [13],clearance [14],Ki [18],Kb [19],Imax [20],also measured
COc1ccc2c(c1)c(CN1CCCN(C)CC1)cn2S(=O)(=O)c1ccc(C(C)C)cc1.Cl.Cl,Active,inactive,inactive,inactive,inactive,1900 nM,22 ng/mL,5.7 h,49.5 L/kg,2200 nM,–,–,–,–,–,–,AUCt (Rattus norvegicus [7]): 157 ng·h/mL; F (Rattus norvegicus [8]): 4%
CN(C)CCCOc1ccc2[nH]nc(S(=O)(=O)c3cccc4ccccc34)c2c1,–,–,–,–,–,–,–,–,–,–,–,–,–,–,–,–,Activity (Rattus norvegicus [11]): Active
CC12CC3CC(C)(C1)CC(N)(C3)C2 [MEMANTINE],–,–,–,–,–,–,–,–,–,–,–,–,–,–,–,–,Activity (Rattus norvegicus [17]): 1203%

# Second part, led by results:
Activity [1],Activity [2],Activity [3],Activity [4],Activity [5],IC50 (Cytochrome P450 2D6),Cmax [6],half-life [9],Vd [10],IC50 (Cytochrome P450 3A4),AUC(0-t) [12],bioavailability [13],clearance [14],Ki [18],Kb [19],Imax [20],Compound,also measured
Active,inactive,inactive,inactive,inactive,> 10000 nM,1220 ng/mL,0.89 h,1.2 L/kg,> 10000 nM,2220 ng·h/mL,21.4%,14.9 mL/min/kg,–,–,–,CN1CCN(Cc2cn(S(=O)(=O)c3ccccc3)c3ccccc23)CC1.Cl.Cl,Kp [15]: 0.82; Activity (Rattus norvegicus [16]): Active
Active,inactive,inactive,inactive,inactive,7700 nM,1900 ng/mL,1.93 h,3.2 L/kg,1400 nM,7740 ng·h/mL,91.4%,19.5 mL/min/kg,4 nM,14 nM,99%,CC(C)c1ccc(S(=O)(=O)n2cc(CN3CCN(C)CC3)c3cc(F)ccc32)cc1.Cl.Cl,Kp [15]: 0.95; Activity (Rattus norvegicus [16]): Active
Active,inactive,inactive,inactive,inactive,–,125 ng/mL,1.5 h,6.3 L/kg,–,221 ng·h/mL,17.5%,75 mL/min/kg,8.76 nM,12.3 nM,98%,CN1CCN(Cc2cn(S(=O)(=O)c3ccc(F)cc3)c3ccccc23)CC1,–
Active,inactive,inactive,inactive,inactive,9700 nM,45.6 ng/mL,2.12 h,6.1 L/kg,–,138 ng·h/mL,10.7%,65 mL/min/kg,11.6 nM,9.8 nM,98%,COc1cccc2c1c(CN1CCN(C)CC1)cn2S(=O)(=O)c1ccc(C(C)C)cc1.Cl.Cl,–

# Reference: ChEMBL document CHEMBL4007422 (J Med Chem, 2017)
